In ChEMBL document CHEMBL1135742, “Modification of the structure of a metallopeptide: synthesis and biological evaluation of (111)In-labeled DOTA-conjugated rhenium-cyclized alpha-MSH analogues” (J Med Chem, 2002):

Experiments:
Assay type in all cases: functional, organism-based
Mus musculus [1] = organism: Mus musculus; test: Uptake Ratio of Tumor/liver (each in % ID/g) in B16/F1 Murine Melanoma-Bearing C57 Mice at 4 h
How it was run: (§1)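 C57 BL/6 female mice (7–8 weeks) carried B16/F1 tumours from 1×10^6 cells given s.c. in the right flank; tumours were ~500 mg at 9–10 days. Each mouse received […] of HPLC-purified, neutralized 111In-DOTA peptide via the tail vein. Mice were killed at 0.5, 2, 4 or 24 h pi. Tissues were weighed and γ-counted, expressed as % ID/g; ratios were tumor/tissue % ID/g.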

Mus musculus [2] = organism: Mus musculus; test: Uptake Ratio of Tumor/lungs (each in % ID/g) in B16/F1 Murine Melanoma-Bearing C57 Mice at 0.5 h
How it was run: (§2)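 Female C57 BL/6 mice, 7–8 weeks old, carried subcutaneous right-flank B16/F1 tumors from 1×10^6 cells and were used 9–10 days later at ~500 mg tumor weight. Each received […] of HPLC-purified, pH-neutralized ¹¹¹In-DOTA peptide by tail vein. Tumor and organs were excised at the stated time, weighed and γ-counted. Each tissue was taken as % ID/g, and tumor/normal-tissue ratios were formed from these values.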

Mus musculus [3] = organism: Mus musculus; test: Uptake Ratio of Tumor/blood (each in % ID/g) in B16/F1 Murine Melanoma-Bearing C57 Mice at 0.5 h; how it was run: as §1
Mus musculus [4] = organism: Mus musculus; test: Radioactivity uptake in the spleen was expressed as a percentage of the injected radioactive dose per gram of tissue (% ID/g) in B16/F1 Murine Melanoma-Bearing C57 Mice at 4 h; how it was run: as §1
Mus musculus [5] = organism: Mus musculus; test: Radioactivity uptake in the muscle was expressed as a percentage of the injected radioactive dose per gram of tissue (% ID/g) in B16/F1 Murine Melanoma-Bearing C57 Mice at 4 h; how it was run: as §1
Mus musculus [6] = organism: Mus musculus; test: Radioactivity uptake in the lungs was expressed as a percentage of the injected radioactive dose per gram of tissue (% ID/g) in B16/F1 Murine Melanoma-Bearing C57 Mice at 0.5 h; settings: Lung; how it was run: as §1
Mus musculus [7] = organism: Mus musculus; test: Uptake Ratio of Tumor/muscle (each in % ID/g) in B16/F1 Murine Melanoma-Bearing C57 Mice at 2 h; settings: Muscle tissue; how it was run: as §2
Mus musculus [8] = organism: Mus musculus; test: Radioactivity uptake in the liver was expressed as a percentage of the injected radioactive dose per gram of tissue (% ID/g) in B16/F1 Murine Melanoma-Bearing C57 Mice at 24 h; how it was run: as §1
Mus musculus [9] = organism: Mus musculus; test: Radioactivity uptake in the heart was expressed as a percentage of the injected radioactive dose per gram of tissue (% ID/g) in B16/F1 Murine Melanoma-Bearing C57 Mice at 4 h; how it was run: as §1
Mus musculus [10] = organism: Mus musculus; test: Radioactivity uptake in the liver was expressed as a percentage of the injected radioactive dose per gram of tissue (% ID/g) in B16/F1 Murine Melanoma-Bearing C57 Mice at 2 h; how it was run: as §1
Mus musculus [11] = organism: Mus musculus; test: Radioactivity uptake in the muscle was expressed as a percentage of the injected radioactive dose per gram of tissue (% ID/g) in B16/F1 Murine Melanoma-Bearing C57 Mice at 0.5 h; how it was run: as §1
Mus musculus [12] = organism: Mus musculus; test: Uptake Ratio of Tumor/kidneys (each in % ID/g) in B16/F1 Murine Melanoma-Bearing C57 Mice at 4 h; settings: Kidney; how it was run: as §1
Mus musculus [13] = organism: Mus musculus; test: Radioactivity uptake in the muscle was expressed as a percentage of the injected radioactive dose per gram of tissue (% ID/g) in B16/F1 Murine Melanoma-Bearing C57 Mice at 2 h; how it was run: as §1
Mus musculus [14] = organism: Mus musculus; test: Radioactivity uptake in the tumor was expressed as a percentage of the injected radioactive dose per gram of tissue (% ID/g) in B16/F1 Murine Melanoma-Bearing C57 Mice at 4 h; how it was run: as §1
Mus musculus [15] = organism: Mus musculus; test: Radioactivity uptake in the heart was expressed as a percentage of the injected radioactive dose per gram of tissue (% ID/g) in B16/F1 Murine Melanoma-Bearing C57 Mice at 0.5 h; how it was run: as §1
Mus musculus [16] = organism: Mus musculus; test: Radioactivity uptake in the spleen was expressed as a percentage of the injected radioactive dose per gram of tissue (% ID/g) in B16/F1 Murine Melanoma-Bearing C57 Mice at 2 h; how it was run: as §1
Mus musculus [17] = organism: Mus musculus; test: Uptake Ratio of Tumor/blood (each in % ID/g) in B16/F1 Murine Melanoma-Bearing C57 Mice at 4 h; how it was run: as §1
Mus musculus [18] = organism: Mus musculus; test: Uptake Ratio of Tumor/kidneys (each in % ID/g) in B16/F1 Murine Melanoma-Bearing C57 Mice at 24 h; settings: Kidney; how it was run: as §1
Mus musculus [19] = organism: Mus musculus; test: Radioactivity uptake in the blood was expressed as a percentage of the injected radioactive dose per gram of tissue (% ID/g) in B16/F1 Murine Melanoma-Bearing C57 Mice at 24 h; how it was run: as §1
Mus musculus [20] = organism: Mus musculus; test: Uptake Ratio of Tumor/kidneys (each in % ID/g) in B16/F1 Murine Melanoma-Bearing C57 Mice at 2 h; settings: Kidney; how it was run: as §1
Mus musculus [21] = organism: Mus musculus; test: Uptake Ratio of Tumor/kidneys (each in % ID/g) in B16/F1 Murine Melanoma-Bearing C57 Mice at 0.5 h; settings: Kidney; how it was run: as §1
Mus musculus [22] = organism: Mus musculus; test: Radioactivity uptake in the lungs was expressed as a percentage of the injected radioactive dose per gram of tissue (% ID/g) in B16/F1 Murine Melanoma-Bearing C57 Mice at 2 h; settings: Lung; how it was run: as §1
Mus musculus [23] = organism: Mus musculus; test: Radioactivity uptake in the blood was expressed as a percentage of the injected radioactive dose per gram of tissue (% ID/g) in B16/F1 Murine Melanoma-Bearing C57 Mice at 2 h; how it was run: as §1
Mus musculus [24] = organism: Mus musculus; test: Radioactivity uptake in the lungs was expressed as a percentage of the injected radioactive dose per gram of tissue (% ID/g) in B16/F1 Murine Melanoma-Bearing C57 Mice at 24 h; settings: Lung; how it was run: as §1
Mus musculus [25] = organism: Mus musculus; test: Radioactivity uptake in the liver was expressed as a percentage of the injected radioactive dose per gram of tissue (% ID/g) in B16/F1 Murine Melanoma-Bearing C57 Mice at 0.5 h; how it was run: as §1
Mus musculus [26] = organism: Mus musculus; test: Radioactivity uptake in the tumor was expressed as a percentage of the injected radioactive dose per gram of tissue (% ID/g) in B16/F1 Murine Melanoma-Bearing C57 Mice at 24 h; how it was run: as §1
Mus musculus [27] = organism: Mus musculus; test: Uptake Ratio of Tumor/blood (each in % ID/g) in B16/F1 Murine Melanoma-Bearing C57 Mice at 24 h; how it was run: as §1
Mus musculus [28] = organism: Mus musculus; test: Radioactivity uptake in the muscle was expressed as a percentage of the injected radioactive dose per gram of tissue (% ID/g) in B16/F1 Murine Melanoma-Bearing C57 Mice at 24 h; how it was run: as §1
Mus musculus [29] = organism: Mus musculus; test: Radioactivity uptake in the blood was expressed as a percentage of the injected radioactive dose per gram of tissue (% ID/g) in B16/F1 Murine Melanoma-Bearing C57 Mice at 0.5 h; how it was run: as §1
Mus musculus [30] = organism: Mus musculus; test: Uptake Ratio of Tumor/blood (each in % ID/g) in B16/F1 Murine Melanoma-Bearing C57 Mice at 2 h; how it was run: as §1
Mus musculus [31] = organism: Mus musculus; test: Radioactivity uptake in the liver was expressed as a percentage of the injected radioactive dose per gram of tissue (% ID/g) in B16/F1 Murine Melanoma-Bearing C57 Mice at 4 h; how it was run: as §1
Mus musculus [32] = organism: Mus musculus; test: Uptake Ratio of Tumor/liver (each in % ID/g) in B16/F1 Murine Melanoma-Bearing C57 Mice at 0.5 h; how it was run: as §1
Mus musculus [33] = organism: Mus musculus; test: Radioactivity uptake in the kidneys was expressed as a percentage of the injected radioactive dose per gram of tissue (% ID/g) in B16/F1 Murine Melanoma-Bearing C57 Mice at 24 h; settings: Kidney; how it was run: as §1

| Substance | Uptake ratio (Mus musculus [1]) | Uptake ratio (Mus musculus [2]) | Uptake ratio (Mus musculus [3]) | ID/g (Mus musculus [4]) [%] | ID/g (Mus musculus [5]) [%] | ID/g (Mus musculus [6]) [%] | Uptake ratio (Mus musculus [7]) | ID/g (Mus musculus [8]) [%] | ID/g (Mus musculus [9]) [%] | ID/g (Mus musculus [10]) [%] | ID/g (Mus musculus [11]) [%] | Uptake ratio (Mus musculus [12]) | ID/g (Mus musculus [13]) [%] | ID/g (Mus musculus [14]) [%] | ID/g (Mus musculus [15]) [%] | ID/g (Mus musculus [16]) [%] | Uptake ratio (Mus musculus [17]) | Uptake ratio (Mus musculus [18]) | ID/g (Mus musculus [19]) [%] | Uptake ratio (Mus musculus [20]) | other results |
| --- | --- | --- | --- | --- | --- | --- | --- | --- | --- | --- | --- | --- | --- | --- | --- | --- | --- | --- | --- | --- | --- |
| DOTA-ReCCEHdFRWCKPV-NH2 | 49.4 | 6.6 | 6.9 | 0.22 | 0.093 | 1.7 | 319 | 0.16 | 0.12 | 0.23 | 0.42 | 1.1 | 0.047 | 9.46 | 0.72 | 0.09 | 490 | 0.88 | 0.01 | 1.3 | Uptake ratio (Mus musculus [21]): 0.85; ID/g (Mus musculus [22]): 0.18%; ID/g (Mus musculus [23]): 0.065%; ID/g (Mus musculus [24]): 0.06%; ID/g (Mus musculus [25]): 0.59%; ID/g (Mus musculus [26]): 4.86%; Uptake ratio (Mus musculus [27]): 601; ID/g (Mus musculus [28]): 0.031%; ID/g (Mus musculus [29]): 1.57%; Uptake ratio (Mus musculus [30]): 196; ID/g (Mus musculus [31]): 0.2%; Uptake ratio (Mus musculus [32]): 18.4; ID/g (Mus musculus [33]): 5.64% |
| DOTA-ReCCEHdFRWCRPV-NH2 | 60.2 | 11.1 | 9.7 | 0.27 | 0.086 | 1.66 | 2100 | 0.32 | 0.054 | 0.38 | 0.39 | 2.5 | 0.03 | 17.4 | 0.76 | 0.27 | 254 | 1.5 | 0.06 | 2 | Uptake ratio (Mus musculus [21]): 1.8; ID/g (Mus musculus [22]): 0.3%; ID/g (Mus musculus [23]): 0.21%; ID/g (Mus musculus [24]): 0.24%; ID/g (Mus musculus [25]): 0.66%; ID/g (Mus musculus [26]): 8.19%; Uptake ratio (Mus musculus [27]): 95; ID/g (Mus musculus [28]): 0.14%; ID/g (Mus musculus [29]): 1.7%; Uptake ratio (Mus musculus [30]): 93.7; ID/g (Mus musculus [31]): 0.3%; Uptake ratio (Mus musculus [32]): 25.2; ID/g (Mus musculus [33]): 5.64% |
| DOTA-ReCCEHdFRWCKPVD-OH | 46.8 | 7.8 | 6.8 | 0.16 | 0.047 | 1.16 | 102 | 0.19 | 0.054 | 0.16 | 0.25 | 0.91 | 0.13 | 7.32 | 0.44 | 0.23 | 199 | 0.4 | 0.018 | 1.1 | Uptake ratio (Mus musculus [21]): 0.78; ID/g (Mus musculus [22]): 0.16%; ID/g (Mus musculus [23]): 0.05%; ID/g (Mus musculus [24]): 0.035%; ID/g (Mus musculus [25]): 0.43%; ID/g (Mus musculus [26]): 2.48%; Uptake ratio (Mus musculus [27]): 65.5; ID/g (Mus musculus [28]): 0.082%; ID/g (Mus musculus [29]): 1.33%; Uptake ratio (Mus musculus [30]): 224; ID/g (Mus musculus [31]): 0.16%; Uptake ratio (Mus musculus [32]): 20.7; ID/g (Mus musculus [33]): 6.28% |
